From ChEMBL document CHEMBL1212911, “Identification of potent and selective amidobipyridyl inhibitors of protein kinase D” (J Med Chem, 2010)

How the values were obtained:
[1] = target: T1, Serine/threonine-protein kinase D2 (Homo sapiens, UniProt Q9BZL6); experiment: Inhibition of PKD2 by TR-FRET assay
T1 sequence (Q9BZL6 whole entry): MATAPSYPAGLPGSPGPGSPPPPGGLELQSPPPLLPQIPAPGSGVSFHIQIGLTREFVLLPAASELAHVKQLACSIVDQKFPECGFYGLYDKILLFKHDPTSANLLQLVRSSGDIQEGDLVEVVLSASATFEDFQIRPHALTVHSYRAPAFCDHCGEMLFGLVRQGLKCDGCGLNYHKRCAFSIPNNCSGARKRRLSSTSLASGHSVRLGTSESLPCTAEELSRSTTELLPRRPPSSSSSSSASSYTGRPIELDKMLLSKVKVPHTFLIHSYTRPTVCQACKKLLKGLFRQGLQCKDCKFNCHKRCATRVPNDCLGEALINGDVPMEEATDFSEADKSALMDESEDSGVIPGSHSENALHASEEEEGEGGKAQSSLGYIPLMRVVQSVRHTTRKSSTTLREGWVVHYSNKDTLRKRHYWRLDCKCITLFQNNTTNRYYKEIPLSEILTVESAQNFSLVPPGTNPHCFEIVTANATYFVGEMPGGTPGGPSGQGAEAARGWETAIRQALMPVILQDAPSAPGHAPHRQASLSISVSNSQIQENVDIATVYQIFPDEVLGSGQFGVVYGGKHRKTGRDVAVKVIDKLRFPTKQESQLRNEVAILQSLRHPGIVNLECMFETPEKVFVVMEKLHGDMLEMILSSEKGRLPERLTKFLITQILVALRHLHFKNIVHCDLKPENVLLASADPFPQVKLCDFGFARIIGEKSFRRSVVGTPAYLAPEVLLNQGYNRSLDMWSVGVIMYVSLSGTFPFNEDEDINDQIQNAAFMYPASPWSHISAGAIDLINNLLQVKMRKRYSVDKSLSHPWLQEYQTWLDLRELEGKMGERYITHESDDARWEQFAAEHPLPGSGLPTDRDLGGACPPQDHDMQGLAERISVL

[2] = target: T2, Serine/threonine-protein kinase D1 (Homo sapiens, UniProt Q15139); experiment: Inhibition of PKD1 by TR-FRET assay
T2 sequence (Q15139 whole entry): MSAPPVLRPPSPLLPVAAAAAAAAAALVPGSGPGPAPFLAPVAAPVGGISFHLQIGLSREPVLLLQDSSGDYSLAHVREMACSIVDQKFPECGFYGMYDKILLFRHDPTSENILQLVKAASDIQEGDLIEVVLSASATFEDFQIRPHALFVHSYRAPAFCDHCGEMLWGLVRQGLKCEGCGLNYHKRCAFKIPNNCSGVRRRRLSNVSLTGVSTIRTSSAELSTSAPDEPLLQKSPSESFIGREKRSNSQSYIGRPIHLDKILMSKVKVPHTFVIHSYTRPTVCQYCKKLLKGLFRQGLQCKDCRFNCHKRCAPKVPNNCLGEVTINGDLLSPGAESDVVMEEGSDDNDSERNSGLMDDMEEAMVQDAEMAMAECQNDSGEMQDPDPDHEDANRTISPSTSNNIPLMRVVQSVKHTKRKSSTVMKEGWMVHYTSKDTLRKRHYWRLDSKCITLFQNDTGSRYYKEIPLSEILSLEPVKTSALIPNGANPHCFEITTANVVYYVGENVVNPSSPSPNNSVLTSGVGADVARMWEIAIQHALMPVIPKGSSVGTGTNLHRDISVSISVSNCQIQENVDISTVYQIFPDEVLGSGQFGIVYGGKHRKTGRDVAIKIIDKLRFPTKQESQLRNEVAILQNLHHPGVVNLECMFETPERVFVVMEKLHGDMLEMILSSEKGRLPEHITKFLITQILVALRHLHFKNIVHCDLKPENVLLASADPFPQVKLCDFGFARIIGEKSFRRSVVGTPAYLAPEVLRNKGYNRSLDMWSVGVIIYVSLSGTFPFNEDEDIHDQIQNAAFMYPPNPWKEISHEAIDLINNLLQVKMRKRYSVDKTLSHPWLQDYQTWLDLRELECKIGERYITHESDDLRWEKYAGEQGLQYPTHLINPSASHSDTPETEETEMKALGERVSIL
Procedure, shortened: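 Full-length wild-type PKD1 expressed and purified from Sf9 cells, 0.2 μg/mL, in 35 mM Tris-HCl pH 7.5, 5 mM MgCl2, 0.02% Tween-20, 20 μM ATP, 1 mM DTT. Reaction started with 2 μM biotinylated syntide-2 and run 50 min at room temperature. Stopped with EDTA plus europium anti-rabbit IgG, anti-phospho-syntide-2 antibody and streptavidin-APC. LANCE TR-FRET 665/615 ratio read after 1 h. 11-point curves in triplicate gave IC50.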

[3] = target: T2, Serine/threonine-protein kinase D1; experiment: Inhibition of PKD1 assessed as inhibition of HDAC5 neuclear export
Procedure, shortened: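 Neonatal rat ventricular myocytes infected with adenovirus encoding GFP-HDAC5 and plated on gelatin-coated wells. Cells exposed to compound and stimulated with PGF2α for 2 h, then fixed. Cytoplasmic versus nuclear GFP intensity quantified by high-content imaging.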

[4] = Cmax in rats after 5 mg/kg oral dose; format: ADME, organism-based; design: dose 5 mg/kg, route oral; settings: Sprague-Dawley, rat, in vivo
[5] = AUC (0 to 8 hrs) in Sprague-Dawley rat at 5 mg/kg, po; format: ADME, organism-based; design: time < 8 hr, dose 5 mg/kg, route oral; settings: plasma
[6] = Oral bioavailability in Sprague-Dawley rat at 5 mg/kg; format: ADME, organism-based; settings: in vivo
Procedure, shortened: (§1)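 Rats dosed iv 2 mg/kg (n = 2) or po 5 mg/kg (n = 3) in 10% NMP, 10% Cremophor, 80% pH 4.63 buffer. PK parameters derived from iv dosing, reported as mean ± SD.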

[7] = Half life in rats after 2 mg/kg intravenous dose; format: ADME, organism-based; design: dose 2 mg/kg, route intravenous; settings: Sprague-Dawley, rat, in vivo; procedure, shortened: as §1
[8] = Volume of distribution at steady state in Sprague-Dawley rat at 2 mg/kg, iv and 5 mg/kg, po; format: ADME, organism-based; settings: in vivo, read-out: Vdss; procedure, shortened: as §1
[9] = Clearance in Sprague-Dawley rat at 2 mg/kg, iv and 5 mg/kg, po; format: ADME, organism-based; settings: in vivo; procedure, shortened: as §1

Compound | IC50 [1] [nM] | IC50 [2] [nM] | EC50 [3] [nM] | Cmax [4] [nM] | AUC(0-t) at 8 h [5] [µM·h] | bioavailability [6] [%] | half-life [7] [h] | Vd [8] [L/kg] | clearance [9] [mL/min/kg]
C[C@H]1CN(c2cc(C(N)=O)cc(-c3ccnc(NC4CCCCC4)c3)n2)CCN1 | 86 | 8 | 831 |  |  |  |  |  | 
CCNc1cc(-c2cc(C(N)=O)cc(N3CCNCC3)n2)ccn1 | 31 | 4 | > 1000 |  |  |  |  |  | 
O=C1NCc2c1cc(N1CCNCC1)nc2-c1ccnc(NC2CCCCC2)c1 |  | 1 | 115 |  |  |  |  |  | 
Cn1ccc(Nc2cc(-c3cc(C#N)cc(N4CCNCC4)n3)ccn2)n1 | 68 |  | 428 |  |  |  |  |  | 
c1cc(-c2cc(-c3cn[nH]c3)cc(N3CCNCC3)n2)cc(NC2CCOCC2)n1 | 2 | < 1 | 234 |  |  |  |  |  | 
Cn1ccc(Nc2cc(-c3cc(C(N)=O)cc(N4CCNCC4)n3)ccn2)n1 | 7 | 1 | 674 |  |  |  |  |  | 
NC(=O)c1cc(-c2ccnc(NC3CCOCC3)c2)nc(N2CCNCC2)c1 | 9 | 1 | > 1000 |  |  |  |  |  | 
NC(=O)c1cc(-c2ccnc(NC3CCCC3)c2)nc(N2CCNCC2)c1 | 59 | 6 | 202 |  |  |  |  |  | 
NC(=O)c1cc(-c2ccnc(NC3CCCCC3)c2)nc(N2CCOCC2)c1 |  | > 1000 |  |  |  |  |  |  | 
NC(=O)c1cc(N[C@@H]2CCNC2)nc(-c2ccnc(NC3CCCCC3)c2)c1 | 18 | 2 | > 1000 |  |  |  |  |  | 
O=C1NCc2c1cc(-c1ccnc(NC3CCCCC3)c1)nc2N1CCNCC1 |  | 35 | > 1000 | 31 | 0.1 | 5 | 6.2 | 35 | 86
NC(=O)c1cc(-c2ccnc(NC3CCCCC3)c2)nc(N2CCCC(N)C2)c1 (centres undefined) | 168 | 14 | > 1000 |  |  |  |  |  | 
c1cc(-c2cc(-c3cn[nH]c3)cc(N3CCNCC3)n2)cc(NC2CCCCC2)n1 | 1 | < 1 | 17 |  |  |  |  |  | 
c1cc(-c2cc(-c3cc[nH]n3)cc(N3CCNCC3)n2)cc(NC2CCCCC2)n1 | 62 | 4 | 704 |  |  |  |  |  | 
CC1(C)CN(c2cc(C(N)=O)cc(-c3ccnc(NC4CCCCC4)c3)n2)CCN1 | 427 | 55 | > 1000 |  |  |  |  |  | 

Further lines, results first:

IC50 [1] [nM] | IC50 [2] [nM] | EC50 [3] [nM] | Cmax [4] [nM] | AUC(0-t) at 8 h [5] [µM·h] | bioavailability [6] [%] | half-life [7] [h] | Vd [8] [L/kg] | clearance [9] [mL/min/kg] | Compound
8 | 1 | 438 |  |  |  |  |  |  | CC(C)Nc1cc(-c2cc(C(N)=O)cc(N3CCNCC3)n2)ccn1
8 | 1 | 478 |  |  |  |  |  |  | NC(=O)c1cc(-c2ccnc(Nc3ccccc3Cl)c2)nc(N2CCNCC2)c1
1 | 1 | 24 |  |  |  |  |  |  | NC(=O)c1cc(-c2ccnc(Nc3ccccc3)c2)nc(N2CCNCC2)c1
540 | 68 | > 1000 |  |  |  |  |  |  | NC(=O)c1cc(N[C@H]2CCNC2)nc(-c2ccnc(NC3CCCCC3)c2)c1
 |  | 342 | 251 | 0.73 | 31 |  |  |  | FC(F)(F)c1cc(-c2ccnc(NC3CCCCC3)c2)nc(N2CCNCC2)c1
2 | < 1 | 92 |  |  |  |  |  |  | CC(C)Nc1cc(-c2cc(-c3cn[nH]c3)cc(N3CCNCC3)n2)ccn1
 |  | 679 |  |  |  |  |  |  | C[C@@H]1CN(c2cc(C(N)=O)cc(-c3ccnc(NC4CCCCC4)c3)n2)CCN1
238 | 25 | 752 |  |  |  |  |  |  | CN1CCN(c2cc(C(N)=O)cc(-c3ccnc(NC4CCCCC4)c3)n2)CC1
76 | 17 | 568 |  |  |  |  |  |  | FC(F)c1cc(-c2ccnc(NC3CCCCC3)c2)nc(N2CCNCC2)c1
35 | 5 | 378 | 231 | 1.1 | 18 | 3.1 | 7.8 | 31 | N#Cc1cc(-c2ccnc(Nc3ccccc3)c2)nc(N2CCNCC2)c1
212 | 46 | > 1000 |  |  |  |  |  |  | NCC1CCN(c2cc(C(N)=O)cc(-c3ccnc(NC4CCCCC4)c3)n2)CC1
